In ChEMBL document CHEMBL3045462, “Synthesis and fungicidal activity of novel 4,4'-bis(2' '-aryl-5' '-methyl/unsubstituted-4' '-oxo-thiazolidin-3' '-yl) bibenzyl” (2003):

Key:
Assay type in all cases: functional
Details in all cases: read-out: GI
[1] = system: Penicillium citrinum; assay: Growth inhibition of Penicillium citrinum at 1000 ppm after 96 hr by poisoned food technique
Procedure, shortened: (§1)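 Poisoned food technique in vitro: test compound mixed into Czapek's agar at 1000, 100 or 10 ppm, then Fusarium oxysporum or Penicillium citrinum grown on the medium. Growth inhibition was scored following previously described methods.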

[2] = system: Penicillium citrinum; assay: Growth inhibition of Penicillium citrinum at 100 ppm after 96 hr by poisoned food technique; procedure, shortened: as §1
[3] = system: Fusarium oxysporum; assay: Growth inhibition of Fusarium oxysporum at 10 ppm after 96 hr by poisoned food technique; procedure, shortened: as §1
[4] = system: Fusarium oxysporum; assay: Growth inhibition of Fusarium oxysporum at 1000 ppm after 96 hr by poisoned food technique; procedure, shortened: as §1
[5] = system: Fusarium oxysporum; assay: Growth inhibition of Fusarium oxysporum at 100 ppm after 96 hr by poisoned food technique; procedure, shortened: as §1
[6] = system: Penicillium citrinum; assay: Growth inhibition of Penicillium citrinum at 10 ppm after 96 hr by poisoned food technique; procedure, shortened: as §1

Clc1ccc(/C=N/c2ccc(CCc3ccc(/N=C/c4ccc(Cl)cc4)cc3)cc2)cc1 was tested, and the inhibition of growth at 1000 ppm [1] was 88%, the inhibition of growth at 100 ppm [2] was 30% and the inhibition of growth at 10 ppm [3] was 20%. It also gave an inhibition of growth at 1000 ppm [4] of 83%, an inhibition of growth at 100 ppm [5] of 47% and an inhibition of growth at 10 ppm [6] of 15%.
COc1cc([C@@H]2SCC(=O)N2c2ccc(CCc3ccc(N4C(=O)CS[C@H]4c4ccc(O)c(OC)c4)cc3)cc2)ccc1O showed an inhibition of growth at 1000 ppm [1] of 73%, an inhibition of growth at 100 ppm [2] of 56% and an inhibition of growth at 10 ppm [3] of 40%. It also gave an inhibition of growth at 1000 ppm [4] of 78%, an inhibition of growth at 100 ppm [5] of 65% and an inhibition of growth at 10 ppm [6] of 38%.
Work on COc1ccc(/C=N/c2ccc(CCc3ccc(/N=C/c4ccc(OC)c(OC)c4)cc3)cc2)cc1OC yielded an inhibition of growth at 1000 ppm [1] of 42%, an inhibition of growth at 100 ppm [2] of 27% and an inhibition of growth at 10 ppm [3] of 31%. It also gave an inhibition of growth at 1000 ppm [4] of 55%, an inhibition of growth at 100 ppm [5] of 43% and an inhibition of growth at 10 ppm [6] of 19%.
With C[C@@H]1S[C@@H](c2ccc(Cl)cc2)N(c2ccc(CCc3ccc(N4C(=O)[C@H](C)S[C@H]4c4ccc(Cl)cc4)cc3)cc2)C1=O the inhibition of growth at 1000 ppm [1] was 68%, the inhibition of growth at 100 ppm [2] was 42% and the inhibition of growth at 10 ppm [3] was 40%. It also gave an inhibition of growth at 1000 ppm [4] of 75%, an inhibition of growth at 100 ppm [5] of 65% and an inhibition of growth at 10 ppm [6] of 30%.
COc1ccc(/C=N/c2ccc(CCc3ccc(/N=C/c4ccc(OC)cc4)cc3)cc2)cc1 showed an inhibition of growth at 1000 ppm [1] of 58%, an inhibition of growth at 100 ppm [2] of 44% and an inhibition of growth at 10 ppm [3] of 29%. It also gave an inhibition of growth at 1000 ppm [4] of 46%, an inhibition of growth at 100 ppm [5] of 36% and an inhibition of growth at 10 ppm [6] of 21%.
C[C@@H]1S[C@@H](c2ccccc2)N(c2ccc(CCc3ccc(N4C(=O)[C@H](C)S[C@H]4c4ccccc4)cc3)cc2)C1=O gave an inhibition of growth at 1000 ppm [1] of 100%, an inhibition of growth at 100 ppm [2] of 79% and an inhibition of growth at 10 ppm [3] of 59%. The inhibition of growth at 1000 ppm [4] was 100%, the inhibition of growth at 100 ppm [5] was 81% and the inhibition of growth at 10 ppm [6] was 53%.
With COc1cc(/C=N/c2ccc(CCc3ccc(/N=C/c4ccc(O)c(OC)c4)cc3)cc2)ccc1O the inhibition of growth at 1000 ppm [1] was 57%, the inhibition of growth at 100 ppm [2] was 45% and the inhibition of growth at 10 ppm [3] was 48%. For the same molecule, the inhibition of growth at 1000 ppm [4] was 51%, the inhibition of growth at 100 ppm [5] was 47% and the inhibition of growth at 10 ppm [6] was 37%.
In the case of O=C1CS[C@@H](c2ccccc2)N1c1ccc(CCc2ccc(N3C(=O)CS[C@H]3c3ccccc3)cc2)cc1, the inhibition of growth at 1000 ppm [1] was 51%, the inhibition of growth at 100 ppm [2] was 20% and the inhibition of growth at 10 ppm [3] was 12%. The inhibition of growth at 1000 ppm [4] was 55%, the inhibition of growth at 100 ppm [5] was 30% and the inhibition of growth at 10 ppm [6] was 10%.
With Oc1ccccc1/C=N/c1ccc(CCc2ccc(/N=C/c3ccccc3O)cc2)cc1 the inhibition of growth at 1000 ppm [1] was 50%, the inhibition of growth at 100 ppm [2] was 33% and the inhibition of growth at 10 ppm [3] was 25%. It also gave an inhibition of growth at 1000 ppm [4] of 62%, an inhibition of growth at 100 ppm [5] of 53% and an inhibition of growth at 10 ppm [6] of 23%.
Molecule C(=N\c1ccc(CCc2ccc(/N=C/c3ccccc3)cc2)cc1)/c1ccccc1 has an inhibition of growth at 1000 ppm [1] of 56%, an inhibition of growth at 100 ppm [2] of 20% and an inhibition of growth at 10 ppm [3] of 9%. For the same molecule, the inhibition of growth at 1000 ppm [4] was 50%, the inhibition of growth at 100 ppm [5] was 24% and the inhibition of growth at 10 ppm [6] was 13%.
Molecule COc1ccc([C@@H]2SCC(=O)N2c2ccc(CCc3ccc(N4C(=O)CS[C@H]4c4ccc(OC)c(OC)c4)cc3)cc2)cc1OC has an inhibition of growth at 1000 ppm [1] of 67%, an inhibition of growth at 100 ppm [2] of 50% and an inhibition of growth at 10 ppm [3] of 24%. The inhibition of growth at 1000 ppm [4] was 38%, the inhibition of growth at 100 ppm [5] was 26% and the inhibition of growth at 10 ppm [6] was 26%.
C[C@@H]1S[C@@H](c2ccccc2O)N(c2ccc(CCc3ccc(N4C(=O)[C@H](C)S[C@H]4c4ccccc4O)cc3)cc2)C1=O gave an inhibition of growth at 1000 ppm [1] of 78%, an inhibition of growth at 100 ppm [2] of 65% and an inhibition of growth at 10 ppm [3] of 30%. For the same molecule, the inhibition of growth at 1000 ppm [4] was 88%, the inhibition of growth at 100 ppm [5] was 71% and the inhibition of growth at 10 ppm [6] was 37%.
In the case of COc1ccc([C@@H]2SCC(=O)N2c2ccc(CCc3ccc(N4C(=O)CS[C@H]4c4ccc(OC)cc4)cc3)cc2)cc1, the inhibition of growth at 1000 ppm [1] was 46%, the inhibition of growth at 100 ppm [2] was 32% and the inhibition of growth at 10 ppm [3] was 24%. It also gave an inhibition of growth at 1000 ppm [4] of 61%, an inhibition of growth at 100 ppm [5] of 50% and an inhibition of growth at 10 ppm [6] of 17%.
Molecule O=C1CS[C@@H](c2ccc(Cl)cc2)N1c1ccc(CCc2ccc(N3C(=O)CS[C@H]3c3ccc(Cl)cc3)cc2)cc1 has an inhibition of growth at 1000 ppm [1] of 87%, an inhibition of growth at 100 ppm [2] of 33% and an inhibition of growth at 10 ppm [3] of 15%. The inhibition of growth at 1000 ppm [4] was 82%, the inhibition of growth at 100 ppm [5] was 43% and the inhibition of growth at 10 ppm [6] was 8%.
With COc1ccc([C@@H]2S[C@@H](C)C(=O)N2c2ccc(CCc3ccc(N4C(=O)[C@H](C)S[C@H]4c4ccc(OC)c(OC)c4)cc3)cc2)cc1OC the inhibition of growth at 1000 ppm [1] was 63%, the inhibition of growth at 100 ppm [2] was 55% and the inhibition of growth at 10 ppm [3] was 51%. For the same molecule, the inhibition of growth at 1000 ppm [4] was 71%, the inhibition of growth at 100 ppm [5] was 58% and the inhibition of growth at 10 ppm [6] was 46%.
Work on COc1cc([C@@H]2S[C@@H](C)C(=O)N2c2ccc(CCc3ccc(N4C(=O)[C@H](C)S[C@H]4c4ccc(O)c(OC)c4)cc3)cc2)ccc1O yielded an inhibition of growth at 1000 ppm [1] of 87%, an inhibition of growth at 100 ppm [2] of 58% and an inhibition of growth at 10 ppm [3] of 76%. It also gave an inhibition of growth at 1000 ppm [4] of 91%, an inhibition of growth at 100 ppm [5] of 85% and an inhibition of growth at 10 ppm [6] of 45%.
With COc1ccc([C@@H]2S[C@@H](C)C(=O)N2c2ccc(CCc3ccc(N4C(=O)[C@H](C)S[C@H]4c4ccc(OC)cc4)cc3)cc2)cc1 the inhibition of growth at 1000 ppm [1] was 88%, the inhibition of growth at 100 ppm [2] was 69% and the inhibition of growth at 10 ppm [3] was 41%. It also gave an inhibition of growth at 1000 ppm [4] of 85%, an inhibition of growth at 100 ppm [5] of 62% and an inhibition of growth at 10 ppm [6] of 45%.
With O=C1CS[C@@H](c2ccccc2O)N1c1ccc(CCc2ccc(N3C(=O)CS[C@H]3c3ccccc3O)cc2)cc1 the inhibition of growth at 1000 ppm [1] was 67%, the inhibition of growth at 100 ppm [2] was 40% and the inhibition of growth at 10 ppm [3] was 39%. For the same molecule, the inhibition of growth at 1000 ppm [4] was 61%, the inhibition of growth at 100 ppm [5] was 50% and the inhibition of growth at 10 ppm [6] was 25%.
